Source: PubChem (several laboratories)
eIF4E 4G PPI = eIF4E/eIF4G interaction inhibition in translation initiation; AID 782; 220,000 compounds, 0.37% hits; TR-FRET eIF4E-eIF4GI(517-606) binding, 2 h; P63073+Q04637; inhibition, % at 21.7 µM
WT yeast gro inh = growth inhibition of WT yeast, mitochondrial fusion screen | mitochondrial fusion phenotypic screen, WT strain | inhibition, % at 10 µM | 190,000 compounds, 2.1% hits | AID 1362; in the data active = inhibition above about 58%; tested in S. cerevisiae
14-3-3 Bad PPI = disrupts binding of bovine 14-3-3 zeta to phospho-Bad peptide; inhibition, % at 21.7 µM; TR-FRET 14-3-3zeta/Dy647-pBad peptide displacement, 1 h; 220,000 compounds, 0.71% hits; P63103;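 active = inhibition above about 70%, limit read from the data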
Target sequence (P63103 whole entry, looked up): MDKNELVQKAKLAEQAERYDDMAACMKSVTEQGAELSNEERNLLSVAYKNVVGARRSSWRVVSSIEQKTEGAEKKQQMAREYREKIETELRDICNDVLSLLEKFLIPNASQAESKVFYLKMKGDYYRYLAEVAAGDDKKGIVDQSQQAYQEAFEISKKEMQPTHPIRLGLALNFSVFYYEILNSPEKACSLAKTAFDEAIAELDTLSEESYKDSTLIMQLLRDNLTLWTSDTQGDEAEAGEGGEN
RBBP9 inhibitor = blocks human serine hydrolase RBBP9; O75884; recombinant RBBP9, FP-Rh probe fluorescence polarization; inhibition, % at 7.94 µM; AID 1515; 220,000 compounds, 0.2% hits;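 active = inhibition above the campaign mean of all tested compounds plus 3 SD, cut at about 14% in these data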
Target sequence (O75884 whole entry, looked up): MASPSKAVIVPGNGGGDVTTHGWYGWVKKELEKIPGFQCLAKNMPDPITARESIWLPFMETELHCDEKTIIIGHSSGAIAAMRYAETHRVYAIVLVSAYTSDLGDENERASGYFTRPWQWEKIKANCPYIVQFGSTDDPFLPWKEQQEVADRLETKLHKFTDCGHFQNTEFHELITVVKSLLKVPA
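Test system – recombinant human RBBP9 · Input – RBBP9 2.5 µM in dispensing solution, pre-mixing · Medium – Tris buffer pH 8.0, NaCl, Pluronic · Schedule – preincubation 30 min plus labeling 45 min at 25 °C · Measured by – fluorescence polarization · Measure – % inhibition · Controls – DMSO and no-protein wells · Replicates – one well per compound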
NCF1 inh = blocks human p47phox regulatory protein of NADPH oxidases; 220,000 compounds, 0.53% hits; p47phox/p22phox peptide binding, fluorescence polarization, 2 h; P14598; inhibition, % at 24.7 µM
EBV gp42 block = EBV gp42 inhibition. 220,000 compounds, 0.42% hits. Q1HVG2. Fluorescence polarization binding assay, mP read-out. inhibition, % (tested at 21.74 µM); in the data active = inhibition above about 50%
Hits are given with their value; – = inactive; · = not tested or not shown; [ ] = dose if it differs, or a comment. An excerpt weighted towards active compounds, which were near 3.7% of everything screened.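 The calls were made as follows, unless noted: active = inhibition above about 30% (limit read from the data); inactive = the rest.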

SMILES	eIF4E 4G PPI	WT yeast gro inh	14-3-3 Bad PPI	RBBP9 inhibitor	NCF1 inh	EBV gp42 block
CCOc1ccc2noc3c2c1C(=O)c1ccccc1-3	–	–	–	–	44.2	–
O=C(NCCCn1ccnc1)c1cc(-c2ccc3c(c2)OCO3)on1	–	–	–	–	–	–
S=C(Nc1ccc(Cl)cc1)N1CCCCC1	–	–	–	–	–	–
O=C(O)/C=C/C(=O)NC1CCCCCCCCCCC1	–	·	–	–	–	–
Cc1ccc(-c2noc(-c3ccoc3C)n2)cc1	–	–	–	–	–	–
O=C(/C=C/c1ccc([N+](=O)[O-])cc1)Nc1ncc([N+](=O)[O-])s1	–	–	–	–	–	–
O=C(Nc1ccc(F)cc1)Nc1nnc(-c2ccncc2)s1	–	–	–	–	–	–
Cc1ccc(C(C(=O)NCc2ccccc2)N(Cc2cccs2)C(=O)c2ccc3c(c2)OCCO3)cc1 (stereo not drawn)	–	69	–	–	–	–
CCOC(=O)C(NC(=O)Nc1ccc(Cl)cn1)(Oc1ccc(F)cc1)C(F)(F)F (stereo not drawn)	–	–	–	–	–	–
COC(=O)c1sc(NC(=O)c2c(OC)cccc2OC)c(C#N)c1C	–	–	–	–	–	–
CCCOC(=O)c1ccc(Oc2cn[nH]c2-c2ccc(OC)cc2O)cc1	–	78	–	–	–	–
Fc1nc(F)c(F)c(NCCCNc2c(F)c(F)nc(F)c2F)c1F	–	72.5	–	–	–	–
CCOC(=O)c1[nH]c2ccc(OC)cc2c1NC(=O)C(C)N1CCC2(CC1)OCCO2 (stereo not drawn)	–	67	–	–	–	–
O=C(NCCN1CCOCC1)c1nn2c(c1Cl)NC(c1ccccc1)CC2C(F)(F)F (stereo not drawn)	45	–	–	–	–	–
c1ccc(-c2cn3nc(-c4ccccc4)c(-c4ccccc4)nc3n2)cc1	–	–	–	–	–	128.1
O=C(CSc1ccsc1[N+](=O)[O-])N1CCN(c2ccccn2)CC1	–	–	–	–	–	–
Cc1ccc(N=N/C(=C\O)C(=O)c2ccc(Cl)cc2)cc1	–	97.3	–	–	–	–
Cn1c(N/N=C/c2cc3ccccc3nc2Cl)nc2ccccc21	–	69.2	–	–	–	–
O=C(N1CCOCC1)N1CCC(c2nc(-c3ccc(S(=O)(=O)N4CCOCC4)cc3)no2)CC1	–	–	73	–	–	–
O=C(COC(=O)c1ccccc1NC(=O)C1CC1)c1ccc2c(c1)OCCO2	–	–	71.5	–	–	–
COc1ccc(C(C)C)cc1S(=O)(=O)N1CCN(c2ccccc2)CC1	–	66	–	–	–	–
Cn1c(-c2ccc3c(c2)OCO3)cnc1NCc1ccc(Cl)cc1	–	–	77	–	–	–
N=c1c(C(=O)NCc2ccco2)cc2c(=O)n3ccccc3nc2n1Cc1ccc(Cl)cc1	·	73.8	·	–	·	·
CC1(C)Cc2c(sc3nc(NCCN4CCOCC4)n4ncnc4c23)CO1	61	–	–	–	–	–
Fc1ccc(-c2csc3ncnc(N4CCc5ccccc5C4)c23)cc1	–	66	–	–	–	–
SMILES	eIF4E 4G PPI	WT yeast gro inh	14-3-3 Bad PPI	RBBP9 inhibitor	NCF1 inh	EBV gp42 block
CNc1ccccc1C(C)(C)c1cc(-c2cc(C)cc(C)c2)no1	–	–	–	–	–	–
C[C@H]1CCC[C@@]2(O[C@@H](CCO)C[C@@H](O)[C@@H]2O)O1	–	·	–	·	–	–
COc1ccc(CN2CCOCC2)c(C)c1C	–	–	71	–	–	–
CC(C)c1nnc(N2C(=O)C(O)=C(C(=O)c3cccs3)C2c2ccccc2)s1 (stereo not drawn)	–	–	–	–	–	126
CCN1CCN(c2cc(C(C)(C)C)nc3c(-c4ccccc4)c(C)nn23)CC1	–	94.4	–	–	–	–
CCSc1nnc(-c2sc3nnc(-c4ccccc4)c(-c4ccccc4)c3c2N)o1	–	–	–	–	–	167
CCCCCCCCCCCCCCCC[n+]1cccc(C(=O)N(CC)CC)c1	76.5[fluorescence artefact?]	–	98.0[fluorescence artefact?]	–	107.5	–
Cc1ccc(NC(=S)Nc2ccc(OC(F)F)c(Cl)c2)cc1F	–	85.2	–	–	–	–
Cc1ccc(-n2nnnc2-c2ccccc2)cc1	–	–	–	–	–	–
Cc1ccc(Sc2c(O)c3ccccc3n(C)c2=O)cc1	–	–	–	–	–	–
N/C(=N\N=C\c1cccs1)SC1CC(=O)N(c2cccc([N+](=O)[O-])c2)C1=O (stereo not drawn)	–	–	82	–	–	–
O=[N+]([O-])c1cc(Br)c(O)c(/C=N/Nc2nnnn2-c2cccc3ccccc23)c1	44[fluorescence artefact?]	–	–	–	–	–
CC(C)N(Cc1nc(-c2ccccc2)no1)C(=O)C(Cl)(Cl)Cl	–	72	–	–	–	–
O=S(=O)(NCc1ccccc1)c1ccc(Br)c2nsnc12	–	·	–	–	–	–
COC(=O)C(=O)/C=C(\O)c1c(C)cc(C)cc1C	–	·	–	–	–	–
COc1ccc2nc(SCC(=O)N3CCCCC3)c(C#N)cc2c1	–	–	–	–	–	–
c1ccc(Cn2nnc3c(N4CCN(Cc5ccc6c(c5)OCO6)CC4)ncnc32)cc1	–	–	–	–	–	–
Cn1c(-c2ccc(Br)cc2)cnc1NCc1cccnc1	–	–	79	–	–	–
O=C(CN1C(=O)c2ccccc2S1(=O)=O)NCc1ccco1	–	–	–	–	–	–
O=c1oc(-c2ccccc2NS(=O)(=O)c2ccc3ccccc3c2)nc2ccccc12	–	–	–	–	–	–
CC(C)(CCl)C(=O)Nc1ccnc(-c2ccncc2)n1	–	–	–	–	–	–
Fc1ccc(Nc2nc(N/N=C/c3ccco3)nc(N3CCCCC3)n2)cc1	–	82	–	–	–	–
O=C(N/N=C/c1ccc(OC(F)F)cc1OC(F)F)c1cccc(S(=O)(=O)N2CCOCC2)c1	–	–	–	–	–	–
CC(C)/C=C1\CC/C(=C\c2ccc(N(C)C)cc2)C1=O	–	–	–	–	–	–
Brc1ccc(C2=CC(c3ccco3)n3nnnc3N2)cc1 (stereo not drawn)	–	·	–	–	–	–
SMILES	eIF4E 4G PPI	WT yeast gro inh	14-3-3 Bad PPI	RBBP9 inhibitor	NCF1 inh	EBV gp42 block
O=C1CC(SC(=Nc2ccccc2)Nc2ccccc2)C(=O)N1c1ccc(Cl)c(Cl)c1 (stereo not drawn)	–	61.8	–	–	–	–
Oc1oc(-c2ccccc2Br)nc1C=Nc1ccc(Br)cn1	–	–	76.2	–	–	–
CCO[C@H]1OC(C(=O)Nc2ccccc2)=C[C@@H](c2csc3ccccc23)[C@@H]1CCCO	–	72	–	–	–	–
O=c1cc(CN2CCN(C/C=C/c3ccccc3)CC2)c2cc(O)c(-c3ccccc3)cc2o1	–	84	–	–	–	–
Fc1ccc(N2CCN(c3nc(CN4CCOCC4)nc4scc(-c5ccccc5)c34)CC2)cc1	–	78.1	–	–	–	–
Cc1ccc(NC(=O)C(=O)Nc2ccc(C)cn2)nc1	–	–	–	–	–	–
